Test results reported in article PMC12679438 (RSC Advances, 2025).
Read-outs that look alike come from different tables or passages of the source.

Columns and labels:
A549 = experiment: MTS cytotoxicity assay, 72 h, A549; assay type: cell-based, human; settings: Homo sapiens, A549, 72 h, read-out: IC50 A549
Summary of the method: (§1)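 Human lines were kept at 37 °C, 5% CO2 in recommended medium plus 10% FCS, penicillin–streptomycin, 2 mM glutamine, 1 mM bicarbonate, 1 mM pyruvate and 20 mM HEPES, and were mycoplasma-tested biweekly. Cells were exposed to test compound for 72 h on a robotic screening platform, then read by MTS. DMSO-treated cells were the negative control. IC50 came from dose–response curves, mean of ≥6 replicates.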

HCT116 = experiment: MTS cytotoxicity assay, 72 h, HCT116; assay type: cell-based, human; settings: Homo sapiens, HCT-116, 72 h, read-out: IC50 HCT116
Summary of the method: as §1

HCT116-p53 = experiment: MTS cytotoxicity assay, 72 h, HCT116-p53; assay type: cell-based, human; settings: Homo sapiens, read-out: IC50 HCT116-p53
Summary of the method: as §1

U2OS = experiment: MTS cytotoxicity assay, 72 h, U2OS; assay type: cell-based, human; settings: Homo sapiens, U2OS, read-out: IC50 U2OS
Summary of the method: as §1

RAMOS = experiment: MTS cytotoxicity assay, 72 h, RAMOS; assay type: cell-based, human; settings: Homo sapiens, Ramos, read-out: IC50 RAMOS
Summary of the method: as §1

K562 = experiment: MTS cytotoxicity assay, 72 h, K562; assay type: cell-based, human; settings: Homo sapiens, K562, 72 h, read-out: IC50 K562
Summary of the method: as §1

Jurkat = experiment: MTS cytotoxicity assay, 72 h, Jurkat; assay type: cell-based, human; settings: Homo sapiens, Jurkat, read-out: IC50 Jurkat
Summary of the method: as §1

CCRF-CEM = experiment: MTS cytotoxicity assay, 72 h, CCRF-CEM; assay type: cell-based, human; settings: Homo sapiens, CCRF-CEM, read-out: IC50 CCRF-CEM
Summary of the method: as §1

BJ = experiment: MTS cytotoxicity assay, 72 h, BJ fibroblasts; assay type: cell-based, human; settings: Homo sapiens, BJ, read-out: IC50 BJ
Summary of the method: as §1

MRC-5 = experiment: MTS cytotoxicity assay, 72 h, MRC-5 fibroblasts; assay type: cell-based, human; settings: Homo sapiens, MRC5, 72 h, read-out: IC50 MRC-5
Summary of the method: as §1

[1] = test system: panel of human cell lines; experiment: MTS cytotoxicity assay, statements over groups of cell lines of the panel; assay type: cell-based; settings: Homo sapiens
Summary of the method: as §1

[2] = 72 h, read-out: IC50 across all tested cell lines
[3] = read-out: IC50 across multiple cancer lines

| SMILES | IC50 (A549) | IC50 (HCT116) | IC50 (HCT116-p53) | IC50 (U2OS) | IC50 (RAMOS) | IC50 (K562) | IC50 (Jurkat) | IC50 (CCRF-CEM) | IC50 (BJ) | IC50 (MRC-5) | IC50 [1, 2] | IC50 [1, 3] |
| --- | --- | --- | --- | --- | --- | --- | --- | --- | --- | --- | --- | --- |
| O=C(Nc1ccccc1)C1CN(c2cc(-c3ccncc3)n[nH]c2=O)C1 [Compound 7, 1-(3-oxo-6-(pyridin-4-yl)-2,3-dihydropyridazin-4-yl)-N-phenylazetidine-3-carboxamide] | > 50 µM | > 50 µM | > 50 µM | > 50 µM | > 50 µM | > 50 µM | > 50 µM | > 50 µM | > 50 µM | > 50 µM | > 50 µM | – |
| O=C(Nc1ccccc1)C1CN(c2cc(-c3ccccc3)n[nH]c2=O)C1 [Compound 8, 1-(3-oxo-6-phenyl-2,3-dihydropyridazin-4-yl)-N-phenylazetidine-3-carboxamide] | > 50 µM | > 50 µM | > 50 µM | > 50 µM | > 50 µM | > 50 µM | > 50 µM | > 50 µM | > 50 µM | > 50 µM | > 50 µM | – |
| COc1ccc(-c2cc(N3CC(C(=O)Nc4ccccc4)C3)c(=O)[nH]n2)cc1 [Compound 10, 1-(6-(4-methoxyphenyl)-3-oxo-2,3-dihydropyridazin-4-yl)-N-phenylazetidine-3-carboxamide] | > 50 µM | > 50 µM | > 50 µM | > 50 µM | 11 µM | > 50 µM | 40.3 µM | 20.8 µM | > 50 µM | > 50 µM | – | – |
| O=C(Nc1ccccc1)C1CN(c2cc(-c3ccc(Cl)cc3)n[nH]c2=O)C1 [Compound 11, 1-(6-(4-chlorophenyl)-3-oxo-2,3-dihydropyridazin-4-yl)-N-phenylazetidine-3-carboxamide] | 32 µM | 38.9 µM | 37.9 µM | 26.9 µM | 10.4 µM | > 50 µM | 33.2 µM | 23 µM | 34 µM | 26 µM | – | 18 to 37 µM |
| O=C(Nc1ccccc1)C1CN(c2cc(-c3ccc(F)cc3F)n[nH]c2=O)C1 [Compound 12, 1-(6-(2,4-difluorophenyl)-3-oxo-2,3-dihydropyridazin-4-yl)-N-phenylazetidine-3-carboxamide] | 36.3 µM | 37.1 µM | 32.8 µM | 16.2 µM | 16.8 µM | 31.8 µM | 33.9 µM | 18 µM | 28.9 µM | 16.6 µM | – | 18 to 37 µM |
| O=C(NCc1ccco1)C1CN(c2cc(-c3ccncc3)n[nH]c2=O)C1 [Compound 17, N-(furan-2-ylmethyl)-1-(3-oxo-6-(pyridin-4-yl)-2,3-dihydropyridazin-4-yl)azetidine-3-carboxamide] | > 50 µM | > 50 µM | > 50 µM | > 50 µM | > 50 µM | > 50 µM | > 50 µM | > 50 µM | > 50 µM | > 50 µM | > 50 µM | – |
| O=C(NCc1ccco1)C1CN(c2cc(-c3ccccc3)n[nH]c2=O)C1 [Compound 18, N-(furan-2-ylmethyl)-1-(3-oxo-6-phenyl-2,3-dihydropyridazin-4-yl)azetidine-3-carboxamide] | > 50 µM | > 50 µM | > 50 µM | > 50 µM | 41.2 µM | 30.4 µM | 19.2 µM | 30.2 µM | > 50 µM | > 50 µM | – | – |
| O=C(NCc1ccco1)C1CN(c2cc(-c3cccc(F)c3)n[nH]c2=O)C1 [Compound 19, 1-(6-(3-fluorophenyl)-3-oxo-2,3-dihydropyridazin-4-yl)-N-(furan-2-ylmethyl)azetidine-3-carboxamide] | > 50 µM | > 50 µM | > 50 µM | > 50 µM | 16.3 µM | > 50 µM | 25.1 µM | > 50 µM | > 50 µM | > 50 µM | – | – |
| COc1ccc(-c2cc(N3CC(C(=O)NCc4ccco4)C3)c(=O)[nH]n2)cc1 [Compound 20, N-(furan-2-ylmethyl)-1-(6-(4-methoxyphenyl)-3-oxo-2,3-dihydropyridazin-4-yl)azetidine-3-carboxamide] | > 50 µM | > 50 µM | > 50 µM | > 50 µM | 19.7 µM | 38.7 µM | 24.3 µM | > 50 µM | > 50 µM | > 50 µM | – | – |
